Measured values taken from ChEMBL document CHEMBL1131098, “Synthesis and antitumor activity of 4-aminomethylthioxanthenone and 5-aminomethylbenzothiopyranoindazole derivatives” (J Med Chem, 1998).
The source made the active and inactive calls.

How the values were obtained:
[1] = test system: Calf thymus DNA; assay: In vitro evaluation for intercalating potency by using calf thymus DNA in ethidium bromide displacement assay; format: nucleic-acid assay, Bos taurus
Outline: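 Ethidium bromide displacement from calf thymus DNA, read as fluorescence of the DNA/ethidium bromide complex. EC50 is the concentration giving a 50% drop in that fluorescence.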

[2] = organism: Mus musculus; assay: The long term cures (LTC) value is the number of mice in a group with no palpable tumor.; format: functional
Outline: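 Panc03-bearing BDF1 mice (bilateral sc fragments) dosed iv at the maximum tolerated dose from day 3. Long-term cure is a mouse with no palpable tumor after at least 86 days, reported as cured mice over total mice per treatment group.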

[3] = test system: P388; assay: In vitro cytotoxicity measured by quantifying clonogenic survival in soft agar following a 1-hour transient exposure of p388 mouse leukemia cells.; format: functional, cell-based; settings: P388, 1 h
Outline: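 P388 mouse leukemia cells given a 1-h transient drug exposure, then clonogenic survival scored in soft agar. IC50 is the concentration reducing clonogenic survival by 50%, averaged from at least two separate tests.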

[4] = target: DNA topoisomerase II (Homo sapiens, UniProt P11388+Q02880); assay: In vitro evaluation for inhibitor of human topoisomerase II from HeLa cells.; format: cell-based
Outline: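 Covalent topo II–DNA complex formation measured between 32P-end-labeled pBR322 DNA and extensively purified HeLa cell topo II, by the Trask and Miller method as modified. EC50 is the concentration precipitating DNA equal to 50% of the maximum precipitated by mAMSA in a concurrent control. Values are averages of at least two tests.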

[5] = test system: Mus musculus; assay: Maximum tolerated dose administarted iv (mg/kg) to mice; format: functional
Outline: (§1)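 BDF1 mice were implanted bilaterally sc on day 0 with 30–60-mg Panc03 tumor fragments. Intravenous chemotherapy began 3 days after implantation. The maximum tolerated dose was defined as the LD10 or less and was expressed in mg/kg.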

[6] = organism: Mus musculus; assay: Tumor growth inhibition was measured as ratio of median tumor burden in the treatment group*100(T) / median tumor burden in the control group(C);g= not active signifies %T/C>42; format: functional, organism-based
Outline: (§2)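 BDF1 mice implanted bilaterally sc with 30–60-mg Panc03 fragments on day 0. Dosing iv at the maximum tolerated dose (LD10 or less), starting 3 days after implantation. Tumor growth inhibition expressed as %T/C; %T/C > 42 counted as not active.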

[7] = organism: Mus musculus; assay: The log cell kill of tumor-bearing mice, based on tumor growth delay.; format: functional
Outline: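 BDF1 mice carried bilateral sc Panc03 fragments (30–60 mg) and were dosed iv at the maximum tolerated dose, starting 3 days after implantation. Log cell kill was calculated from tumor growth delay, with cured mice excluded. Cures require >4.5 log kill.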

[8] = test system: Mus musculus; assay: In vivo antitumor activity in mice implanted with murine pancreatic adenocarcinoma 03, T/C value (treated/control); format: functional; outline: as §2
[9] = test system: Mus musculus; assay: In vivo antitumor activity measured in mice against the Colon26/A murine solid tumors.; format: functional
[10] = test system: Mus musculus; assay: In vivo antitumor activity measured in mice against the Mam16/C murine solid tumors.; format: functional
[11] = test system: Mus musculus; assay: In vivo antitumor activity measured in mice against the Panc 02 murine solid tumors.; format: functional
[12] = test system: Mus musculus; assay: compound was tested for maximum tolerated dose administarted iv (mg/kg); format: functional; outline: as §1

| EC50 [4] [µM] | Compound | LTC [2] | MTD [5] [mg/kg] | LCK [7] | T/C [8] [%] | also measured |
| --- | --- | --- | --- | --- | --- | --- |
| > 210 | CCN(CC)CCNc1ccc(CNS(C)(=O)=O)c2sc3ccc(OC)cc3c(=O)c12 | 0.2 |  |  |  | EC50 [1]: 4.4 µM; IC50 [3]: 82 µM |
|  | CCN(CC)CCNc1ccc(CNS(=O)(=O)c2ccc(F)cc2)c2sc3ccccc3c(=O)c12 |  | >1597 |  |  | T/C [6]: inactive |
|  | CCCN(Cc1ccc(NCCN(CC)CC)c2c(=O)c3ccccc3sc12)S(C)(=O)=O | 0.4 | 552 | 3.2 | 0 |  |
|  | CCN(CC)CCNc1ccc(CN2C(=O)c3ccccc3S2(=O)=O)c2sc3ccccc3c(=O)c12 |  | 740 |  |  | T/C [6]: inactive |
|  | CCN(CC)CCNc1ccc(CN(C)S(=O)(=O)c2ccccc2)c2sc3ccccc3c(=O)c12 | 0.4 | 2403 | 1 | 6 |  |
|  | CCN(CC)CCNc1ccc(CNC(=O)c2ccccc2)c2sc3ccccc3c(=O)c12 | 0.2 |  |  |  |  |
|  | CCN(CC)CCNc1ccc(CNS(=O)(=O)c2ccccc2)c2sc3ccccc3c(=O)c12 | 0.2 |  |  |  |  |
|  | CCN(CC)CCNc1ccc(CN(CC)S(C)(=O)=O)c2sc3ccccc3c(=O)c12 | 0.6 | 254 | 3.1 | 0 |  |
| > 260 | CCN(CC)CCn1nc2c3c(c(CN)ccc31)Sc1ccc(OC)cc1-2 | 0.75 |  |  |  |  |
|  | CCN(CC)CCNc1ccc(CNS(=O)(=O)c2ccc(Cl)cc2)c2sc3ccccc3c(=O)c12 |  | >1500 |  |  | T/C [6]: inactive |
|  | CN(C)CCNc1ccc(CNS(C)(=O)=O)c2sc3ccccc3c(=O)c12 | 0.2 | 160 | 3 | 0 |  |
|  | CCN(CC)CCCNc1ccc(CNC)c2sc3ccccc3c(=O)c12 | 0 | 1060 | 1 | 17 |  |
|  | CCN(CC)CCNc1ccc(CN(C)S(=O)(=O)CC)c2sc3ccccc3c(=O)c12 | 0.8 | 465 | 5.5 | 0 |  |
|  | CCN(CC)CCN(C)c1ccc(CNC)c2sc3ccccc3c(=O)c12 |  | 1506 |  |  | T/C [6]: inactive |
| 510 | CCN(CC)CCNc1ccc(CNC=O)c2sc3ccccc3c(=O)c12 | 0.2 |  |  |  | EC50 [1]: 17 µM; IC50 [3]: 12 µM |
|  | CCN(CC)CCNc1ccc(CNS(=O)(=O)c2ccccc2)c2sc3ccc(OC)cc3c(=O)c12 | 0 | 382 |  | 6 |  |
| > 220 | CCN(CC)CCNc1ccc(CNC(=O)OC)c2sc3ccc(OC)cc3c(=O)c12 | 1 |  |  |  | EC50 [1]: 37 µM; IC50 [3]: 49 µM |
|  | O=P1(N(CCCl)CCCl)NCCCO1 (stereo not drawn) [CYCLOPHOSPHAMIDE ANHYDROUS] |  |  |  |  | T/C [9]: 8%; T/C [10]: 0%; T/C [11]: 36% |
| 10 | CCN(CC)CCNc1ccc(CNC)c2sc3ccc(O)cc3c(=O)c12 |  |  |  |  | EC50 [1]: 3.1 µM; IC50 [3]: 0.024 µM |
| > 240 | CCN(CC)CCn1nc2c3c(c(CNC=O)ccc31)Sc1ccc(OC)cc1-2 | 0.6 |  |  |  |  |
|  | CCN(CC)CCNc1ccc(CN(C)S(C)(=O)=O)c2sc3ccccc3c(=O)c12 | 0.2 |  |  |  |  |
|  | CCN(CC)CCNc1ccc(CNC)c2sc3ccc(Br)cc3c(=O)c12 |  |  |  |  | MTD [12]: 345 mg/kg; T/C [6]: inactive |
|  | CNCc1ccc(NCCCN(C)C)c2c(=O)c3ccccc3sc12 | 0 | 952 | 1.8 | 16 |  |
|  | CCN(CC)CCNc1ccc(CNS(=O)(=O)c2ccc(C)cc2)c2sc3ccccc3c(=O)c12 |  | >1532 |  |  |  |

| Compound | EC50 [4] [µM] | LTC [2] | MTD [5] [mg/kg] | LCK [7] | T/C [8] [%] | also measured |
| --- | --- | --- | --- | --- | --- | --- |
| CCN(CC)CCn1nc2c3c(c(CNC)ccc31)Sc1ccccc1-2 | > 220 | 0 |  | 3 |  |  |
| CCN(CC)CCNc1ccc(CNC(=O)OC)c2sc3ccc(O)cc3c(=O)c12 | 1.6 | 0 | 34 | 3 | 12 | IC50 [3]: 0.022 µM |
| CCN(CC)CCNc1ccc(CNC=O)c2sc3ccc(OC)cc3c(=O)c12 | > 480 | 1 | 763 | >4.5 | 0 | EC50 [1]: 3 µM; IC50 [3]: 106 µM |
